Data reported in ChEMBL document CHEMBL4312003, “Optimization of biaryloxazolidinone as promising antibacterial agents against antibiotic-susceptible and antibiotic-resistant gram-positive bacteria” (Eur J Med Chem, 2020).
Values after ≈ are worked out from the molar mass of the structure shown.

What was measured:
[1] = Solubility of compound in water by UV spectrophotometric analysis; type: physicochemical
[2] = Metabolic stability in rat assessed as half life measured after intragastric administration; type: ADME; details: in vivo, po
[3] = Drug metabolism in rat plasma assessed as N-[[(5S)-3-[3-fluoro-4-[3-hydroxy-4-[(E)-(4-methylpiperazin-1-yl)iminomethyl]phenyl]phenyl]-2-oxo-oxazolidin-5-yl]methyl]acetamide formation administered vig ig route measured by UPLC-QTOF/MS analysis; type: ADME; details: po
[4] = Drug metabolism in rat plasma assessed as N-[[(5S)-3-[3-fluoro-4-[4-[(E)-piperazin-1-yliminomethyl]phenyl]phenyl]-2-oxo-oxazolidin-5-yl]methyl]acetamide formation administered vig ig route measured by UPLC-QTOF/MS analysis; type: ADME; details: po
[5] = Drug metabolism in rat plasma assessed as N-[[(5S)-3-[3-fluoro-4-(4-formylphenyl)phenyl]-2-oxo-oxazolidin-5-yl]methyl]acetamide formation administered vig ig route measured by UPLC-QTOF/MS analysis; type: ADME; details: po
[6] = Drug metabolism in rat plasma assessed as 4-[4-[(5S)-5-(acetamidomethyl)-2-oxo-oxazolidin-3-yl]-2-fluoro-phenyl]benzoic acid formation administered vig ig route measured by UPLC-QTOF/MS analysis; type: ADME; details: po
Staphylococcus aureus [7] = assay: Antibacterial activity against Staphylococcus aureus ATCC 29213 assessed as complete reduction in bacterial cell growth by CLSI protocol based broth liquid microdilution method; type: functional
Procedure, shortened: (§1)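 Broth liquid microdilution per CLSI guidelines; isolates identified on an automated MicroScan system before testing. MIC taken as lowest concentration giving total inhibition of bacterial growth, reported in μg/mL. S. aureus ATCC29213 run as the control strain.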

Staphylococcus aureus [8] = assay: Antibacterial activity against methicillin-resistant Staphylococcus aureus assessed as complete reduction in bacterial cell growth by CLSI protocol based broth liquid microdilution method; type: functional; procedure, shortened: as §1
Staphylococcus aureus [9] = assay: Antibacterial activity against methicillin-sensitive Staphylococcus aureus assessed as complete reduction in bacterial cell growth by CLSI protocol based broth liquid microdilution method; type: functional; procedure, shortened: as §1
Enterococcus faecalis [10] = assay: Antibacterial activity against linezolid-resistant Enterococcus faecalis assessed as complete reduction in bacterial cell growth by CLSI protocol based broth liquid microdilution method; type: functional; procedure, shortened: as §1
Enterococcus faecium [11] = assay: Antibacterial activity against vancomycin-resistant Enterococcus faecium assessed as complete reduction in bacterial cell growth by CLSI protocol based broth liquid microdilution method; type: functional; procedure, shortened: as §1
Staphylococcus aureus [12] = assay: Antibacterial activity against clinical isolates of methicillin-sensitive Staphylococcus aureus assessed as reduction in bacterial cell growth by CLSI protocol based broth microdilution method; type: functional; procedure, shortened: as §1
Enterococcus faecalis [13] = assay: Antibacterial activity against clinical isolates of linezolid-resistant Enterococcus faecalis assessed as complete reduction in bacterial cell growth by CLSI protocol based broth liquid microdilution method; type: functional; procedure, shortened: as §1
Enterococcus faecium [14] = assay: Antibacterial activity against clinical isolates of vancomycin-resistant Enterococcus faecium assessed as complete reduction in bacterial cell growth by CLSI protocol based broth liquid microdilution method; type: functional; procedure, shortened: as §1
Staphylococcus aureus [15] = assay: Potency index, ratio of rade-zolid MIC to compound MIC for antibacterial activity against Staphylococcus aureus ATCC 29213 by CLSI protocol based broth liquid microdilution method; type: functional
Staphylococcus aureus [16] = assay: Potency index, ratio of rade-zolid MIC to compound MIC for antibacterial activity against methicillin-sensitive Staphylococcus aureus by CLSI protocol based broth liquid microdilution method; type: functional
Enterococcus faecalis [17] = assay: Potency index, ratio of rade-zolid MIC to compound MIC for antibacterial activity against linezolid-resistant Enterococcus faecalis by CLSI protocol based broth liquid microdilution method; type: functional
Enterococcus faecium [18] = assay: Potency index, ratio of rade-zolid MIC to compound MIC for antibacterial activity against vancomycin-resistant Enterococcus faecium by CLSI protocol based broth liquid microdilution method; type: functional
[19] = Stability in simulated gastric acid assessed as compound remaining at pH 1.2 incubated for 0.5 hrs; type: ADME; details: read-out: Stability
[20] = Stability in simulated gastric acid assessed as compound remaining at pH 1.2 incubated for 1 hr; type: ADME; details: read-out: Stability
[21] = Stability in simulated gastric acid assessed as compound remaining at pH 1.2 incubated for 1.5 hrs; type: ADME; details: read-out: Stability
[22] = Stability in simulated gastric acid assessed as compound remaining at pH 1.2 incubated for 2 hrs; type: ADME; details: read-out: Stability
HepG2 = assay: Cytotoxicity against human HepG2 cells assessed as reduction in cell viability incubated for 48 hrs by MTT assay; type: cell-based; details: HepG2, 48 h
Procedure, shortened: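 HepG2 cells were grown in RPMI1640 with 10% FBS and plated at about 4×10^4 cells/well in MEM. After 24 h at 37 °C in 5% CO2, compounds were added at the indicated final concentrations for 48 h. MTT was added (0.5 mg/mL final) for 4 h at 37 °C and the formazan dissolved in DMSO. Absorbance was read at 492 nm (630 nm reference). Each compound was tested three times; IC50 given as mean ± SD.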

MAO-A = target: T1, MAO-A (Homo sapiens, UniProt P21397); assay: Inhibition of recombinant human MAO-A (active motif 31502) at 30 uM using luciferin as substrate incubated for 15 mins followed by substrate addition and measured after 60 mins by luminescence based method relative to control; details: probe luciferin
T1 sequence (P21397 whole entry): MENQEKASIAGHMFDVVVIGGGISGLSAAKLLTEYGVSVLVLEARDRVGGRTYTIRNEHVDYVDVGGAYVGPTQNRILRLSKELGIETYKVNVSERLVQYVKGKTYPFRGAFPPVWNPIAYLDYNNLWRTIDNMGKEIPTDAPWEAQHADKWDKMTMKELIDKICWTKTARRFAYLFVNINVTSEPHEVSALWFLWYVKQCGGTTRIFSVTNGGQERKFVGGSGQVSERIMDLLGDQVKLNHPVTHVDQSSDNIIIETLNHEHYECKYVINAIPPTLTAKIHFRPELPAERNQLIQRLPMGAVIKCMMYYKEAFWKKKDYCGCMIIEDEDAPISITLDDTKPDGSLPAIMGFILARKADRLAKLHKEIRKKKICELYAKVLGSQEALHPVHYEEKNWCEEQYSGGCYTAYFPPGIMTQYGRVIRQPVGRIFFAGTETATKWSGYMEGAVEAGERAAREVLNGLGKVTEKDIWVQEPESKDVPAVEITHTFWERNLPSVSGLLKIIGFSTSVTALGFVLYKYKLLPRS
Procedure, shortened: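 Recombinant human MAO-A was measured with the MAO-Glo kit, modified. Compounds were in DMSO (1% DMSO final) and preincubated with enzyme 15 min at room temperature. Luciferin-derivative substrate was then added and the reaction run 60 min at room temperature. Luciferase detection reagent was added for 20 min and luminescence read. Buffer without enzyme served as the 100% inhibition control; DMSO alone as the no-inhibition control. Percent inhibition = (Max − signal)/(Max − Min)×100.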

Staphylococcus aureus [23] = assay: Potency index, ratio of MIC of linezolid to MIC of compound for antibacterial activity against clinical isolates of methicillin-sensitive Staphylococcus aureus by CLSI protocol based broth liquid microdilution method; type: functional
[24] = Stability in human liver microsomes assessed as half life at 1.5 uM preincubated for 5 mins with NADPH and measured after 45 mins by LC/MS analysis; type: ADME, Microsome; details: liver microsomes
Procedure, shortened: (§2)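 Compound solution at 1.5 µM with 0.75 mg/mL microsomes (before NADPH addition) was preincubated 5 min at 37 °C. Reactions were started with NADPH (6 mM stock). Samples were quenched with acetonitrile containing internal standard at 0, 5, 15, 30 and 45 min, then centrifuged, and the supernatant was diluted with water for LC/MS. Runs were in duplicate. T1/2 = ln2/k from the log-linear slope, and CLint was derived from T1/2.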

[25] = Stability in human liver microsomes assessed as intrinsic clearance at 1.5 uM preincubated for 5 mins with NADPH and measured after 45 mins by LC/MS analysis; type: ADME, Microsome; details: read-out: CLH; procedure, shortened: as §2
[26] = Stability in human liver microsomes assessed as compound remaining at 1.5 uM preincubated for 5 mins with NADPH and measured after 45 mins by LC/MS analysis; type: ADME, Microsome; details: liver microsomes, read-out: Stability; procedure, shortened: as §2

| SMILES | solubility [1] [µg/mL] | MIC (Staphylococcus aureus [7]) [µg/mL] | MIC (Staphylococcus aureus [8]) [µg/mL] | MIC (Staphylococcus aureus [9]) [µg/mL] | MIC (Enterococcus faecalis [10]) [µg/mL] | MIC (Enterococcus faecium [11]) [µg/mL] | MIC (Staphylococcus aureus [12]) [µg/mL] | MIC (Enterococcus faecalis [13]) [µg/mL] | MIC (Enterococcus faecium [14]) [µg/mL] | Ratio (Staphylococcus aureus [15]) | Ratio (Staphylococcus aureus [16]) | Ratio (Enterococcus faecalis [17]) | Ratio (Enterococcus faecium [18]) | remaining at 0.5 h [19] [%] | remaining at 1 h [20] [%] | remaining at 1.5 h [21] [%] | remaining at 2 h [22] [%] | IC50 (HepG2) [µM] | inhibition at 1 h, 30 µM (MAO-A) [%] | also measured |
| --- | --- | --- | --- | --- | --- | --- | --- | --- | --- | --- | --- | --- | --- | --- | --- | --- | --- | --- | --- | --- |
| CC(=O)NC[C@H]1CN(c2ccc(-c3ccc(/C=N/N4CCN(C)CC4)cc3)c(F)c2)C(=O)O1 | 11.9 (≈ 26.2 µM) |  |  |  |  |  |  |  |  |  |  |  |  |  |  |  |  |  |  | half-life [2]: 2.7 h; Drug metabolism [3]: Metabolite_Detected; Drug metabolism [4]: Metabolite_Detected; Drug metabolism [5]: Metabolite_Detected; Drug metabolism [6]: Metabolite_Detected |
| CC(=O)NC[C@H]1CN(c2ccc(-c3ccc(/C=N/N4CCOCC4)nc3)c(F)c2)C(=O)O1 |  | 0.125 (≈ 0.283 µM) | 0.125 (≈ 0.283 µM) | 0.25 (≈ 0.566 µM) | 0.25 (≈ 0.566 µM) | 0.25 (≈ 0.566 µM) | 0.25 to 0.5 (≈ 0.566 to 1.13 µM) | 0.25 to 0.5 (≈ 0.566 to 1.13 µM) | 1 (≈ 2.27 µM) | 2 - 4 | 2 - 4 | 2 - 4 | 2 - 4 |  |  |  |  |  |  |  |
| CC(=O)NC[C@H]1CN(c2ccc(-c3ccc(/C=N/N4CCSCC4)c(O)c3)c(F)c2)C(=O)O1 |  | 0.125 (≈ 0.265 µM) | 0.125 (≈ 0.265 µM) | 0.125 (≈ 0.265 µM) | 0.125 (≈ 0.265 µM) | 0.125 (≈ 0.265 µM) | 0.125 to 0.25 (≈ 0.265 to 0.529 µM) | 0.125 to 0.25 (≈ 0.265 to 0.529 µM) | 0.125 to 0.25 (≈ 0.265 to 0.529 µM) |  |  |  |  | 96 | 94.6 | 82.9 | 75.9 | > 25 | 62 | Ratio (Staphylococcus aureus [23]): 4 - 32 |
| CC(=O)NC[C@H]1CN(c2ccc(-c3ccc(/C=N/N4CCS(=O)(=O)CC4)nc3)c(F)c2)C(=O)O1 | 68 (≈ 139 µM) | 0.125 (≈ 0.255 µM) | 0.125 (≈ 0.255 µM) | 0.125 (≈ 0.255 µM) | 0.25 (≈ 0.511 µM) | 0.125 (≈ 0.255 µM) | 0.25 to 0.5 (≈ 0.511 to 1.02 µM) | 0.25 to 0.5 (≈ 0.511 to 1.02 µM) | 0.5 (≈ 1.02 µM) | 2 - 4 | 2 - 4 | 2 - 4 | 2 - 4 | 99.7 | 99.4 | 99.2 | 98.7 | > 25 | 72 | half-life at 1.5 µM [24]: 6.82 h; CLint scaled at 1.5 µM [25]: 4.25 mL/min/kg; remaining at 0.75 h, 1.5 µM [26]: 93% |
